# Experimental data as given in ChEMBL document CHEMBL2021813, “Semisynthetic neoclerodanes as kappa opioid receptor probes” (Bioorg Med Chem, 2012).
# Key:
# [1] = system: Rhesus monkey; assay: In vivo binding affinity to kappa opioid receptor in iv dosed rhesus monkey assessed as rightward shift in serum prolactin level administered every 20 mins measured every 15 mins by immunoradiometric analysis; type: functional; details: Macaca mulatta
# Method in brief: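 Chair-trained male rhesus monkeys received i.v. cumulative doses rising in 0.5 log steps every 20 min. Blood was sampled 15 min after each dose, after two baseline samples at −10 and −5 min. Serum prolactin was expressed as change from each subject's pre-injection baseline, as mean ±SEM. ED50 came from linear regression of mean dose-effect points spanning the ED50.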
# [2] = molecular target: T1, Delta-type opioid receptor (Homo sapiens, UniProt P41143); assay: Displacement of [3H]DADLE from human recombinant delta opioid receptor expressed in CHO cells after 2 hrs by liquid scintillation counting; type: cell-based
# T1 sequence (P41143 whole entry): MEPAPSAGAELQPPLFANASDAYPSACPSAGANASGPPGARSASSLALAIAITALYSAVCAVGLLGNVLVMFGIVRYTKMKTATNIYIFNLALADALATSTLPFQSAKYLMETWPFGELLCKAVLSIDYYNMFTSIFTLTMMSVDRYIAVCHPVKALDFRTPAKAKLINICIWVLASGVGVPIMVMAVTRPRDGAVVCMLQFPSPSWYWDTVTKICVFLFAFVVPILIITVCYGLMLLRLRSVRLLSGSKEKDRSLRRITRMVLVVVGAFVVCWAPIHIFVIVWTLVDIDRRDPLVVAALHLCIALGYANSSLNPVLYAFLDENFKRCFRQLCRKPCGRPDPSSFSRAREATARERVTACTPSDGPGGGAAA
# Method in brief: (§1)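 Membranes from CHO cells stably transfected with human DOP, MOP or KOP receptor, in 50 mM Tris-HCl pH 7.4 with a protease inhibitor cocktail. The ~2 nM [3H]radioligand was displaced by 10 drug concentrations, in triplicate, for 2 hr at 25 °C, then filtered over GF/B. Nonspecific binding was set by 20 μM levallorphan (DADLE, DAMGO) or 1 μM (−)-U69,593 (U69,593). Ki (±SD) came from full curves, n=3.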
# [3] = molecular target: T2, Kappa-type opioid receptor (Homo sapiens, UniProt P41145); assay: Displacement of [3H]U69593 from human recombinant kappa opioid receptor expressed in CHO cells after 2 hrs by liquid scintillation counting; type: cell-based; method in brief: as §1
# T2 sequence (P41145 whole entry): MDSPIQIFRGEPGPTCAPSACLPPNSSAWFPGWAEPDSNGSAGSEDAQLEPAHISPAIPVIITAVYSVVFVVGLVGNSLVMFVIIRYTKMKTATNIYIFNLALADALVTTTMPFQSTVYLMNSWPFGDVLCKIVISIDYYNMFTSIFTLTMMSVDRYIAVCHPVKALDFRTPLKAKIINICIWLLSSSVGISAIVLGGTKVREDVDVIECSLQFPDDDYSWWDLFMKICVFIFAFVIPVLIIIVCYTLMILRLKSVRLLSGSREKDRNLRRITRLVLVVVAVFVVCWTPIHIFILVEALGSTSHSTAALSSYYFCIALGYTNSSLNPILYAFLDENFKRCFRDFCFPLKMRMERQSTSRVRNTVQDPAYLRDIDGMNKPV
# [4] = molecular target: T1, Delta-type opioid receptor; assay: Displacement of [3H]DADLE from human recombinant delta opioid receptor expressed in CHO cells at 10 uM after 2 hrs by liquid scintillation counting; type: cell-based
# Method in brief: (§2)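 Radioligand (~2 nM) competition on human opioid receptor CHO membranes in Tris-HCl pH 7.4, 2 hr at 25 °C, with GF/B filtration and scintillation counting. Results are percent of control produced by a single test drug concentration, 1 μM or 10 μM as the line states. Nonspecific binding was set by 20 μM levallorphan (DADLE, DAMGO) or 1 μM (−)-U69,593 (U69,593).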
# [5] = molecular target: T3, Mu-type opioid receptor (Homo sapiens, UniProt P35372); assay: Displacement of [3H]DAMGO from human recombinant mu opioid receptor expressed in CHO cells after 2 hrs by liquid scintillation counting; type: cell-based; method in brief: as §1
# T3 sequence (P35372 whole entry): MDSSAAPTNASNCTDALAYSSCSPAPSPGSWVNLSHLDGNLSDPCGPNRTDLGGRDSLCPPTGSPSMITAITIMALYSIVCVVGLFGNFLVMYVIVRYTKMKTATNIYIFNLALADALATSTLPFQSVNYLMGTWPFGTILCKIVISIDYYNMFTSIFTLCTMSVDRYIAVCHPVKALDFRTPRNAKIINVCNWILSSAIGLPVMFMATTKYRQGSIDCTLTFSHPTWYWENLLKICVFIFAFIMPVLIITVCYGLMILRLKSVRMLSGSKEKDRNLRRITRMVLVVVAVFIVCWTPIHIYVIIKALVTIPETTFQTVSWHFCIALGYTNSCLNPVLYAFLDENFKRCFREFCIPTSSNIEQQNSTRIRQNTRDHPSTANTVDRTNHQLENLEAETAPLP
# [6] = molecular target: T2, Kappa-type opioid receptor; assay: Agonist activity at human recombinant kappa opioid receptor expressed in CHO cells assessed as [35S]GTP-gamma-S binding after 3 hrs by liquid scintillation counting relative to (-)U50488; type: functional, cell-based
# Method in brief: (§3)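 hKOP-CHO membranes (50 μg protein) were incubated with 50 pM [35S]GTP-γ-S and 40 μM GDP. Final buffer was 50 mM Tris-HCl pH 7.4, 100 mM NaCl, 10 mM MgCl2, 1 mM EDTA, 1 mM DTT and 0.1% BSA. Incubation ran 3 hr at 25 °C. Nonspecific binding was set with 40 μM GTP-γ-S. Bound label was separated by vacuum filtration through GF/B and counted.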
# [7] = molecular target: T2, Kappa-type opioid receptor; assay: Agonist activity at human recombinant kappa opioid receptor expressed in CHO cells assessed as [35S]GTP-gamma-S binding after 3 hrs by liquid scintillation counting; type: functional, cell-based; method in brief: as §3
# [8] = molecular target: T2, Kappa-type opioid receptor; assay: Partial agonist activity at human recombinant kappa opioid receptor expressed in CHO cells assessed as [35S]GTP-gamma-S binding after 3 hrs by liquid scintillation counting; type: functional, cell-based; method in brief: as §3
# [9] = molecular target: T2, Kappa-type opioid receptor; assay: Partial agonist activity at human recombinant kappa opioid receptor expressed in CHO cells assessed as [35S]GTP-gamma-S binding after 3 hrs by liquid scintillation counting relative to (-)U50488; type: functional, cell-based; method in brief: as §3
# [10] = molecular target: T3, Mu-type opioid receptor; assay: Displacement of [3H]DAMGO from human recombinant mu opioid receptor expressed in CHO cells at 10 uM after 2 hrs by liquid scintillation counting; type: cell-based; method in brief: as §2
# [11] = Chemical solubility of the compound in THF; type: physicochemical
# [12] = molecular target: T3, Mu-type opioid receptor; assay: Displacement of [3H]DAMGO from human recombinant mu opioid receptor expressed in CHO cells at 1 uM after 2 hrs by liquid scintillation counting; type: cell-based; method in brief: as §2
# [13] = molecular target: T2, Kappa-type opioid receptor; assay: Agonist activity at human recombinant kappa opioid receptor expressed in CHO cells assessed as calcium mobilization after 1 hrs by fluorescence analysis relative to U69593; type: functional, cell-based
# Method in brief: (§4)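 CHO cells stably expressing KOP receptor with Gαq16 were plated at 30,000 cells/well and grown overnight at 37 °C. They were loaded with Calcium 5 dye in HBSS with 20 mM HEPES, 0.25% BSA, 1% DMSO and probenecid for 1 h at 37 °C. Compounds were added at 10X after a ~17 sec baseline, and fluorescence (ex 485/em 525 nm) was read every 1.52 sec for 60 sec. EC50 and Emax are given ±SD.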
# [14] = molecular target: T2, Kappa-type opioid receptor; assay: Agonist activity at human recombinant kappa opioid receptor expressed in CHO cells assessed as calcium mobilization after 1 hrs by fluorescence analysis; type: functional, cell-based; method in brief: as §4
# [15] = molecular target: T1, Delta-type opioid receptor; assay: Displacement of [3H]DADLE from human recombinant delta opioid receptor expressed in CHO cells at 1 uM after 2 hrs by liquid scintillation counting; type: cell-based; method in brief: as §2
# [16] = Chemical solubility of the compound in 50 mM Tris-HCl at pH 7.4; type: physicochemical; details: buffer
Compound,Ki [2] [nM],Ki [3] [nM],Activity [4] [%],Ki [5] [nM],Emax [6] [%],further results
COC(=O)[C@@H]1C[C@H](OC(C)=O)C(=O)[C@H]2[C@@]1(C)CC[C@H]1C(=O)O[C@H](c3ccoc3)C[C@]21C [SALVINORIN A],,,,,,ED50 [1]: 3.7 µg/kg
COC(=O)[C@@H]1C[C@H](OC(C)=O)C(=O)[C@H]2[C@@]1(C)CC[C@H]1C(=O)O[C@H](C(=O)c3ccco3)C[C@]21C,> 10000,80,91,9800,92,EC50 [7]: 2130 nM
COC(=O)[C@@H]1C[C@H](OC(C)=O)C(=O)[C@H]2[C@@]1(C)CC[C@H]1C(=O)O[C@H](C(=O)c3ccccc3)C[C@]21C,> 10000,70,100,1490,,EC50 [8]: 2280 nM; Emax [9]: 74%
COC(=O)[C@@H]1C[C@H](OC(C)=O)C(=O)[C@H]2[C@@]1(C)CC[C@H]1C(=O)O[C@H](C(=O)c3cccs3)C[C@]21C,> 10000,36,99,> 10000,95,EC50 [7]: 1630 nM; Activity [10]: 65%
COC(=O)[C@@H]1C[C@H](OC(C)=O)C(=O)[C@H]2[C@@]1(C)CC[C@H]1C(=O)O[C@H](C(=O)c3cc4ccccc4s3)C[C@]21C,> 10000,9210,95,> 10000,,Activity [10]: 58%
COC(=O)[C@@H]1C[C@H](OC(C)=O)C(=O)[C@H]2[C@@]1(C)CC[C@H]1C(=O)O[C@H](C=O)C[C@]21C,,,,,,solubility [11]: Insoluble
COC(=O)[C@@H]1C[C@H](OC(C)=O)C(=O)[C@H]2[C@@]1(C)CC[C@H]1C(=O)O[C@H](C(=O)c3ccccc3O)C[C@]21C,> 10000,500,94,3600,,
COC(=O)[C@@H]1C[C@H](OC(C)=O)C(=O)[C@H]2[C@@]1(C)CC[C@H]1C(=O)O[C@H](c3ccco3)C[C@]21C,> 10000,,,> 1000,104,Activity [12]: 81%; Emax [13]: 97%; EC50 [14]: 12.2 nM; Activity [15]: 99%; EC50 [7]: 140 nM
COC(=O)[C@@H]1C[C@H](OC(C)=O)C(=O)[C@H]2[C@@]1(C)CC[C@H]1C(=O)O[C@H](/C=C\c3ccoc3)C[C@]21C,,,94,,105,solubility [16]: Insoluble
COC(=O)[C@@H]1C[C@H](OC(C)=O)C(=O)[C@H]2[C@@]1(C)CC[C@H]1C(=O)O[C@H](C(=O)c3cccc(OC(F)(F)F)c3)C[C@]21C,> 1000,> 10000,,4800,,Activity [15]: 37%
COC(=O)[C@@H]1C[C@H](OC(C)=O)C(=O)[C@H]2[C@@]1(C)CC[C@H]1C(=O)O[C@H](C(=O)c3cccc(O)c3)C[C@]21C,> 10000,110,80,> 1000,,Activity [12]: 55%
COC(=O)[C@@H]1C[C@H](OC(C)=O)C(=O)[C@H]2[C@@]1(C)CC[C@H]1C(=O)O[C@H](/C=C/c3ccoc3)C[C@]21C,> 10000,1120,66,> 10000,,Activity [10]: 78%
C/C=C\C(=O)[C@@H]1C[C@]2(C)[C@H]3C(=O)[C@@H](OC(C)=O)C[C@@H](C(=O)OC)[C@]3(C)CC[C@H]2C(=O)O1,> 5000,320,,> 1700,,
